ChEMBL document CHEMBL1944580, “Synthesis of novel sulfonamide-1,2,4-triazoles, 1,3,4-thiadiazoles and 1,3,4-oxadiazoles, as potential antibacterial and antifungal agents. Biological evaluation and conformational analysis studies” (2012)
≈ marks a conversion by molar mass, not a printed value.

Test system: Micrococcus flavus
Assay: Antibacterial activity against Micrococcus flavus ATCC 10240 treated for 24 hrs followed by sub-cultivated for 72 hrs by micro dilution method
Assay type: functional
Conditions: not given
In short: (§1)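 2 µl from each well was serially subcultured into 100 µl fresh broth per well and incubated a further 72 h. MBC is the lowest concentration with no visible growth, taken as 99.5% killing of the original inoculum. Streptomycin and ampicillin were the positive controls.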

Compound	MBC [µM]
CCCn1c(Cc2cc(OC)c(OC)cc2S(=O)(=O)N(C)C)n[nH]c1=S	500 (≈ 200 µg/mL)

Test system: Salmonella typhimurium
Assay: Antibacterial activity against Salmonella Typhimurium ATCC 13311 treated for 24 hrs followed by sub-cultivated for 72 hrs by micro dilution method
Assay type: functional, Salmonella enterica subsp. enterica serovar Typhimurium
Conditions: Salmonella enterica
In short: as §1

Compound	MBC [µM]
CCCn1c(Cc2cc(OC)c(OC)cc2S(=O)(=O)N(C)C)n[nH]c1=S	500 (≈ 200 µg/mL)

Test system: Fulvia fulva
Assay: Antifungal activity against Fulvia fulva treated for 72 hrs followed by sub-cultivated for 5 days by serial dilution method
Assay type: functional
Conditions: not given
In short: (§2)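 MFC obtained after the 72 h, 28 °C malt-broth microdilution (spore inoculum about 1.0 × 10^5 per well, compounds from 1 mg/ml DMSO). 2 µl was serially subcultured into 100 µl broth per well and incubated a further 5 days at 28 °C. MFC is the lowest concentration with no visible growth, taken as 99.5% killing of the original inoculum.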

Compound	MFC [µM]
CCCn1c(Cc2cc(OC)c(OC)cc2S(=O)(=O)N(C)C)n[nH]c1=S	130 (≈ 52.1 µg/mL)

Test system: Listeria monocytogenes
Assay: Antibacterial activity against Listeria monocytogenes NCTC 7973 treated for 24 hrs followed by sub-cultivated for 72 hrs by micro dilution method
Assay type: functional
Conditions: not given
In short: as §1

Compound	MBC [µM]
CCCn1c(Cc2cc(OC)c(OC)cc2S(=O)(=O)N(C)C)n[nH]c1=S	250 (≈ 100 µg/mL)

Test system: Salmonella typhimurium
Assay: Antibacterial activity against Salmonella Typhimurium ATCC 13311 after 24 hrs by micro dilution method
Assay type: functional, Salmonella enterica subsp. enterica serovar Typhimurium
Conditions: Salmonella enterica, ATCC 13311, 24 h
In short: (§3)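 Microdilution MIC in 96-well plates. Bacterial suspensions adjusted in sterile saline to 1.0 × 10^5 CFU/ml, giving 1.0 × 10^4 cfu per well in LB broth. Compounds tested at up to 1 mg/ml. Plates incubated 24 h. MIC taken as the lowest concentration with no visible growth under a binocular microscope. OD at 655 nm was also read against a blank and the positive control. Streptomycin and ampicillin were the positive controls.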

Compound	MIC [µM]
CCCn1c(Cc2cc(OC)c(OC)cc2S(=O)(=O)N(C)C)n[nH]c1=S	500 (≈ 200 µg/mL)

Test system: Bacillus cereus
Assay: Antibacterial activity against Bacillus cereus clinical isolate treated for 24 hrs followed by sub-cultivated for 72 hrs by micro dilution method
Assay type: functional
Conditions: not given
In short: as §1

Compound	MBC [µM]
CCCn1c(Cc2cc(OC)c(OC)cc2S(=O)(=O)N(C)C)n[nH]c1=S	500 (≈ 200 µg/mL)

Test system: Fulvia fulva
Assay: Antifungal activity against Fulvia fulva after 72 hrs by serial dilution method
Assay type: functional
Conditions: not given
In short: (§4)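 Modified microdilution MIC. Spores were washed from malt agar cultures with sterile 0.85% saline containing 0.1% Tween 80 and adjusted to about 1.0 × 10^5 per 100 µl well in malt broth. Compounds were dissolved in DMSO (1 mg/ml). Plates incubated 72 h at 28 °C. MIC is the lowest concentration with no visible growth under a binocular microscope. Bifonazole and ketoconazole were the references.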

Compound	MIC [µM]
CCCn1c(Cc2cc(OC)c(OC)cc2S(=O)(=O)N(C)C)n[nH]c1=S	60 (≈ 24 µg/mL)

Test system: Pseudomonas aeruginosa
Assay: Antibacterial activity against Pseudomonas aeruginosa ATCC 27853 treated for 24 hrs followed by sub-cultivated for 72 hrs by micro dilution method
Assay type: functional
Conditions: not given
In short: as §1

Compound	MBC [µM]
CCCn1c(Cc2cc(OC)c(OC)cc2S(=O)(=O)N(C)C)n[nH]c1=S	500 (≈ 200 µg/mL)

Test system: Pseudomonas aeruginosa
Assay: Antibacterial activity against Pseudomonas aeruginosa ATCC 27853 after 24 hrs by micro dilution method
Assay type: functional
Conditions: ATCC 27853, 24 h
In short: as §3

Compound	MIC [µM]
CCCn1c(Cc2cc(OC)c(OC)cc2S(=O)(=O)N(C)C)n[nH]c1=S	500 (≈ 200 µg/mL)

Test system: Escherichia coli
Assay: Antibacterial activity against Escherichia coli ATCC 35210 after 24 hrs by micro dilution method
Assay type: functional
Conditions: ATCC 35210, 24 h
In short: as §3

Compound	MIC [µM]
CCCn1c(Cc2cc(OC)c(OC)cc2S(=O)(=O)N(C)C)n[nH]c1=S	500 (≈ 200 µg/mL)

Test system: Aspergillus versicolor
Assay: Antifungal activity against Aspergillus versicolor ATCC 11730 treated for 72 hrs followed by sub-cultivated for 5 days by serial dilution method
Assay type: functional
Conditions: not given
In short: as §2

Compound	MFC [µM]
CCCn1c(Cc2cc(OC)c(OC)cc2S(=O)(=O)N(C)C)n[nH]c1=S	500 (≈ 200 µg/mL)

Test system: Trichoderma viride
Assay: Antifungal activity against Trichoderma viride IAM 5061 treated for 72 hrs followed by sub-cultivated for 5 days by serial dilution method
Assay type: functional
Conditions: not given
In short: as §2

Compound	MFC [µM]
CCCn1c(Cc2cc(OC)c(OC)cc2S(=O)(=O)N(C)C)n[nH]c1=S	130 (≈ 52.1 µg/mL)

Test system: Aspergillus niger
Assay: Antifungal activity against Aspergillus niger ATCC 6275 treated for 72 hrs followed by sub-cultivated for 5 days by serial dilution method
Assay type: functional
Conditions: not given
In short: as §2

Compound	MFC [µM]
CCCn1c(Cc2cc(OC)c(OC)cc2S(=O)(=O)N(C)C)n[nH]c1=S	130 (≈ 52.1 µg/mL)

Test system: Aspergillus niger
Assay: Antifungal activity against Aspergillus niger ATCC 6275 after 72 hrs by serial dilution method
Assay type: functional
Conditions: ATCC 6275, 72 h
In short: as §4

Compound	MIC [µM]
CCCn1c(Cc2cc(OC)c(OC)cc2S(=O)(=O)N(C)C)n[nH]c1=S	60 (≈ 24 µg/mL)

Test system: Enterobacter cloacae
Assay: Antibacterial activity against Enterobacter cloacae human isolate after 24 hrs by micro dilution method
Assay type: functional
Conditions: not given
In short: as §3

Compound	MIC [µM]
CCCn1c(Cc2cc(OC)c(OC)cc2S(=O)(=O)N(C)C)n[nH]c1=S	250 (≈ 100 µg/mL)

Test system: Staphylococcus aureus
Assay: Antibacterial activity against Staphylococcus aureus ATCC 6538 treated for 24 hrs followed by sub-cultivated for 72 hrs by micro dilution method
Assay type: functional
Conditions: not given
In short: as §1

Compound	MBC [µM]
CCCn1c(Cc2cc(OC)c(OC)cc2S(=O)(=O)N(C)C)n[nH]c1=S	500 (≈ 200 µg/mL)

Test system: Aspergillus flavus
Assay: Antifungal activity against Aspergillus flavus ATCC 9643 treated for 72 hrs followed by sub-cultivated for 5 days by serial dilution method
Assay type: functional
Conditions: not given
In short: as §2

Compound	MFC [µM]
CCCn1c(Cc2cc(OC)c(OC)cc2S(=O)(=O)N(C)C)n[nH]c1=S	130 (≈ 52.1 µg/mL)

Test system: Penicillium ochrochloron
Assay: Antifungal activity against Penicillium ochrochloron ATCC 9112 after 72 hrs by serial dilution method
Assay type: functional
Conditions: ATCC 9112, 72 h
In short: as §4

Compound	MIC [µM]
CCCn1c(Cc2cc(OC)c(OC)cc2S(=O)(=O)N(C)C)n[nH]c1=S	130 (≈ 52.1 µg/mL)

Test system: Aspergillus fumigatus
Assay: Antifungal activity against Aspergillus fumigatus human isolate treated for 72 hrs followed by sub-cultivated for 5 days by serial dilution method
Assay type: functional
Conditions: not given
In short: as §2

Compound	MFC [µM]
CCCn1c(Cc2cc(OC)c(OC)cc2S(=O)(=O)N(C)C)n[nH]c1=S	250 (≈ 100 µg/mL)

Test system: Aspergillus versicolor
Assay: Antifungal activity against Aspergillus versicolor ATCC 11730 after 72 hrs by serial dilution method
Assay type: functional
Conditions: ATCC 11730, 72 h
In short: as §4

Compound	MIC [µM]
CCCn1c(Cc2cc(OC)c(OC)cc2S(=O)(=O)N(C)C)n[nH]c1=S	250 (≈ 100 µg/mL)

Test system: Micrococcus flavus
Assay: Antibacterial activity against Micrococcus flavus ATCC 10240 after 24 hrs by micro dilution method
Assay type: functional
Conditions: ATCC 10240, 24 h
In short: as §3

Compound	MIC [µM]
CCCn1c(Cc2cc(OC)c(OC)cc2S(=O)(=O)N(C)C)n[nH]c1=S	250 (≈ 100 µg/mL)

Test system: Penicillium ochrochloron
Assay: Antifungal activity against Penicillium ochrochloron ATCC 9112 treated for 72 hrs followed by sub-cultivated for 5 days by serial dilution method
Assay type: functional
Conditions: not given
In short: as §2

Compound	MFC [µM]
CCCn1c(Cc2cc(OC)c(OC)cc2S(=O)(=O)N(C)C)n[nH]c1=S	250 (≈ 100 µg/mL)

Test system: Escherichia coli
Assay: Antibacterial activity against Escherichia coli ATCC 35210 treated for 24 hrs followed by sub-cultivated for 72 hrs by micro dilution method
Assay type: functional
Conditions: not given
In short: as §1

Compound	MBC [µM]
CCCn1c(Cc2cc(OC)c(OC)cc2S(=O)(=O)N(C)C)n[nH]c1=S	500 (≈ 200 µg/mL)

Test system: Bacillus cereus
Assay: Antibacterial activity against Bacillus cereus clinical isolate after 24 hrs by micro dilution method
Assay type: functional
Conditions: not given
In short: as §3

Compound	MIC [µM]
CCCn1c(Cc2cc(OC)c(OC)cc2S(=O)(=O)N(C)C)n[nH]c1=S	250 (≈ 100 µg/mL)

Test system: Talaromyces funiculosus
Assay: Antifungal activity against Penicillium funiculosum ATCC 36839 after 72 hrs by serial dilution method
Assay type: functional
Conditions: ATCC 36839, 72 h
In short: as §4

Compound	MIC [µM]
CCCn1c(Cc2cc(OC)c(OC)cc2S(=O)(=O)N(C)C)n[nH]c1=S	130 (≈ 52.1 µg/mL)

Test system: Trichoderma viride
Assay: Antifungal activity against Trichoderma viride IAM 5061 after 72 hrs by serial dilution method
Assay type: functional
Conditions: IAM 5061, 72 h
In short: as §4

Compound	MIC [µM]
CCCn1c(Cc2cc(OC)c(OC)cc2S(=O)(=O)N(C)C)n[nH]c1=S	60 (≈ 24 µg/mL)

Test system: Talaromyces funiculosus
Assay: Antifungal activity against Penicillium funiculosum ATCC 36839 treated for 72 hrs followed by sub-cultivated for 5 days by serial dilution method
Assay type: functional
Conditions: not given
In short: as §2

Compound	MFC [µM]
CCCn1c(Cc2cc(OC)c(OC)cc2S(=O)(=O)N(C)C)n[nH]c1=S	250 (≈ 100 µg/mL)

Test system: Enterobacter cloacae
Assay: Antibacterial activity against Enterobacter cloacae human isolate treated for 24 hrs followed by sub-cultivated for 72 hrs by micro dilution method
Assay type: functional
Conditions: not given
In short: as §1

Compound	MBC [µM]
CCCn1c(Cc2cc(OC)c(OC)cc2S(=O)(=O)N(C)C)n[nH]c1=S	250 (≈ 100 µg/mL)

Test system: Listeria monocytogenes
Assay: Antibacterial activity against Listeria monocytogenes NCTC 7973 after 24 hrs by micro dilution method
Assay type: functional
Conditions: NCTC 7973, 24 h
In short: as §3

Compound	MIC [µM]
CCCn1c(Cc2cc(OC)c(OC)cc2S(=O)(=O)N(C)C)n[nH]c1=S	250 (≈ 100 µg/mL)

Test system: Aspergillus fumigatus
Assay: Antifungal activity against Aspergillus fumigatus human isolate after 72 hrs by serial dilution method
Assay type: functional
Conditions: not given
In short: as §4

Compound	MIC [µM]
CCCn1c(Cc2cc(OC)c(OC)cc2S(=O)(=O)N(C)C)n[nH]c1=S	130 (≈ 52.1 µg/mL)

Test system: Aspergillus flavus
Assay: Antifungal activity against Aspergillus flavus ATCC 9643 after 72 hrs by serial dilution method
Assay type: functional
Conditions: ATCC 9643, 72 h
In short: as §4

Compound	MIC [µM]
CCCn1c(Cc2cc(OC)c(OC)cc2S(=O)(=O)N(C)C)n[nH]c1=S	60 (≈ 24 µg/mL)

Test system: Staphylococcus aureus
Assay: Antibacterial activity against Staphylococcus aureus ATCC 6538 after 24 hrs by micro dilution method
Assay type: functional
Conditions: ATCC 6538, 24 h
In short: as §3

Compound	MIC [µM]
CCCn1c(Cc2cc(OC)c(OC)cc2S(=O)(=O)N(C)C)n[nH]c1=S	500 (≈ 200 µg/mL)
